Data taken from ChEMBL document CHEMBL1128460, “Design, synthesis, and structure-activity relationships of a new series of alpha-adrenergic agonists: spiro[(1,3-diazacyclopent-1-ene)-5,2'-(1',2',3',4'- tetrahydronaphthalene)]” (J Med Chem, 1995).

What was measured:
[1] = target: T1, Alpha-2B adrenergic receptor (Rattus norvegicus, UniProt P19328); test: Binding affinity towards Alpha-2B adrenergic receptor in neonatal rat lung using [3H]-RX-821002 as radioligand
T1 sequence (P19328 whole entry): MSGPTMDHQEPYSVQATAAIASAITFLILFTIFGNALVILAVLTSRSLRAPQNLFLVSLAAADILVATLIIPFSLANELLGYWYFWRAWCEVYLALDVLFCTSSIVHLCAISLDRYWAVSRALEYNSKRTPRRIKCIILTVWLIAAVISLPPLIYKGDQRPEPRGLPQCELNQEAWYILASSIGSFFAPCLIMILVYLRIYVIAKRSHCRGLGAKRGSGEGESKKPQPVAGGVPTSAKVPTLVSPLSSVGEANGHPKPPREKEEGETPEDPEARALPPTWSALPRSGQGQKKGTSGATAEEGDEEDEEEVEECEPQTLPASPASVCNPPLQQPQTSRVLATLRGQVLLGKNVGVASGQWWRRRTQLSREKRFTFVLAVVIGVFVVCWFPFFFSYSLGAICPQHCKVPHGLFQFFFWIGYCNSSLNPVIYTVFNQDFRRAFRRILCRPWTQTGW
In short: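 Neonatal rat lung membranes with [3H]RX821002 (0.5 nM), nonspecific binding with phentolamine (10 µM). Nine concentrations over 3 log units, IC50 by log-probit, Ki by Cheng–Prusoff with Scatchard-derived Kd. ≥3 independent experiments in duplicate.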

[2] = target: T2, Alpha-2A adrenergic receptor (Homo sapiens, UniProt P08913); test: Binding affinity towards Alpha-2A adrenergic receptor in human platelets using [3H]RX-821002 as radioligand
T2 sequence (P08913 whole entry): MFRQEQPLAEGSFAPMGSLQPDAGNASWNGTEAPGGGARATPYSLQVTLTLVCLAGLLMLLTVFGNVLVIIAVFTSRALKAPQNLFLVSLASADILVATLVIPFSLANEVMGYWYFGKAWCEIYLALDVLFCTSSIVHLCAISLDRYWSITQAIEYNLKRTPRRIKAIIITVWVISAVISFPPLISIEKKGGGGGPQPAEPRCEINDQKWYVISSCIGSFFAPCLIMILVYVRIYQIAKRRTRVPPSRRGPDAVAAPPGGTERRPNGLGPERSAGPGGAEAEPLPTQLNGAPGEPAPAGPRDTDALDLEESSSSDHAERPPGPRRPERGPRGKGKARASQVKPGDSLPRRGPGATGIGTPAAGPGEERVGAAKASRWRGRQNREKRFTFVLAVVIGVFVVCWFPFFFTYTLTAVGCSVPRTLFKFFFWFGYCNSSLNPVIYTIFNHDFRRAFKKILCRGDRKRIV
In short: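 Human platelet membranes with [3H]RX821002 (1.5 nM), nonspecific binding with phentolamine (10 µM). Displacement at nine concentrations spanning 3 orders of magnitude, IC50 by log-probit analysis, converted to Ki using Scatchard Kd. ≥3 independent duplicate experiments.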

[3] = species on record: Canis familiaris; test: Maximal contractile response obtained with the agonist (expressed as a percentage of the maximal contraction to phenylephrine in the dog saphenous vein); assay type: functional, Canis lupus familiaris
In short: (§1)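 Vessel segments from mongrel dogs (15–25 kg) anesthetized with pentobarbital (30 mg/kg iv), mounted for isometric tension in physiological saline. Equilibrated 90 min with bath changes every 30 min, rauwolscine (10^-7 M) present throughout. Primed with KCl (100 mM), then phenylephrine (1 µM). Agonist concentration–response curves run at half-log steps, giving EC50 (µM) and Emax as % of phenylephrine maximum; mean ±SD.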

[4] = target: T3, Adrenergic receptor alpha-1 (Rattus norvegicus, UniProt P15823+P23944+P43140); test: Displacement of [3H]prazosin from rat cortex Alpha-1 adrenergic receptor
T3 sequence (P15823 whole entry): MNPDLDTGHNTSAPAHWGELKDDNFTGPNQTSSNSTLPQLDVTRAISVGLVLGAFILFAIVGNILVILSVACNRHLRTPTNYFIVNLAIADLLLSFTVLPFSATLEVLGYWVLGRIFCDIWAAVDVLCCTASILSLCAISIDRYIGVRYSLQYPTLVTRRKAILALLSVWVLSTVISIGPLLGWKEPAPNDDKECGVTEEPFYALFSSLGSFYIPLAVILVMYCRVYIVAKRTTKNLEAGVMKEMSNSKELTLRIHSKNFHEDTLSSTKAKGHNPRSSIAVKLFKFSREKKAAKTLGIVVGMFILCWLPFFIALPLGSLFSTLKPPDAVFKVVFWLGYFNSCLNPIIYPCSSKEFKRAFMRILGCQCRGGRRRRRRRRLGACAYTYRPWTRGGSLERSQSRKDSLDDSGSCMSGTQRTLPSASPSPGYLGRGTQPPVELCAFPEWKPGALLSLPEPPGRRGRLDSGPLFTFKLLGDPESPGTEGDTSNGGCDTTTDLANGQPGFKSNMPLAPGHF
T3 sequence (P23944 whole entry): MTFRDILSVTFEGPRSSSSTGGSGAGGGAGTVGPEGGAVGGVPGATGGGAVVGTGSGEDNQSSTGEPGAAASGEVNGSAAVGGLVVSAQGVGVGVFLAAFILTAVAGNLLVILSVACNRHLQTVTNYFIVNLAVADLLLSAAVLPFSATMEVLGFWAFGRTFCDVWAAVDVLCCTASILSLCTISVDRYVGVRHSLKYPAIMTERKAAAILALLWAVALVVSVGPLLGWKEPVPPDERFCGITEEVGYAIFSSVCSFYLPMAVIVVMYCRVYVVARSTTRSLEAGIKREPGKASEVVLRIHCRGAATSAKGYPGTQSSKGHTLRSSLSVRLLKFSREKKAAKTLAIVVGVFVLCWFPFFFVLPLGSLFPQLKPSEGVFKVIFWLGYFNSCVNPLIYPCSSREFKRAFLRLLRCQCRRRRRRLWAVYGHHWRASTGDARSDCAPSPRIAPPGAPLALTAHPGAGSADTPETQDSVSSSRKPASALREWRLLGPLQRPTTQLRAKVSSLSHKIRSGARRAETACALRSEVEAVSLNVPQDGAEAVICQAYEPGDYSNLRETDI
T3 sequence (P43140 whole entry): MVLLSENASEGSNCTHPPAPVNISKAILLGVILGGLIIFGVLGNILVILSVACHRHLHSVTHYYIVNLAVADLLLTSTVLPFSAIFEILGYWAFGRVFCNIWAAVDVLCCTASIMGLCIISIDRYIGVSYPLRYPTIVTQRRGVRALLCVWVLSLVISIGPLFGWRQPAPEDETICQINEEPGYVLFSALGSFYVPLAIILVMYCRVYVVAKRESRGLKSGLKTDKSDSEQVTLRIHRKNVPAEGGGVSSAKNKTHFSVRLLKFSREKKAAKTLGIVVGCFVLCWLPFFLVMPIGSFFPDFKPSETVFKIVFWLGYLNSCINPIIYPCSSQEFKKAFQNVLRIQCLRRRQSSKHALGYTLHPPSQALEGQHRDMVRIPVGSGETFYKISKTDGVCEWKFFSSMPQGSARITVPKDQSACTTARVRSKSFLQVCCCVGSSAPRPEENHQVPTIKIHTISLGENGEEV
In short: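 Rat cortex membranes labelled with [3H]prazosin (0.3 nM), nonspecific binding with prazosin (10 µM). Nine drug concentrations spanning 3 log units, IC50 by log-probit analysis. Ki by Cheng–Prusoff using Kd from Scatchard saturation. At least three independent experiments in duplicate.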

[5] = species on record: Canis familiaris; test: Effective concentration for the agonist in the isolated blood vessel using in vitro saphenous vein; assay type: functional; conditions: Canis lupus familiaris; in short: as §1
[6] = target: T4, Adrenergic receptor alpha (Rattus norvegicus) (UniProt P15823+P23944+P43140+P22086+P19328+P22909); test: Alpha adrenergic activity was evaluated as maximal pressure response caused by agonist, expressed in mmHg (the maximum obtained with phenylephrine is 150 mmHg).; assay type: functional
[7] = Ratio of C20 obtained in the absence or presence of [C20 (1 mg of yohimbine.) / C20 (control)]; assay type: functional
In short: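 Pithed rat arterial pressure assay with tertatolol (100 mg/kg) pretreatment, then yohimbine (1 mg/kg) 10 min later. Cumulative iv agonist doses given at 20 s intervals after a further 10 min, C20 (+20 mmHg dose) obtained. Ratio expressed as C20(yohimbine)/C20(control); 3–6 determinations.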

[8] = species on record: Canis familiaris; test: Effective concentration for the agonist in the isolated blood vessel using in vitro femoral artery; assay type: functional; conditions: Canis lupus familiaris; in short: as §1
[9] = species on record: Canis familiaris; test: Maximal contractile response obtained with the agonist (expressed as a percentage of the maximal contraction to phenylephrine in the dog femoral artery); assay type: functional, Canis lupus familiaris; in short: as §1
[10] = Ratio of C20 obtained in the absence or presence of [C20 ( 0.1 mg of prazosin ) / C20 (control)]; assay type: functional
In short: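 Pithed rats pretreated with tertatolol (100 mg/kg), then 10 min later with prazosin (100 µg/kg). Cumulative iv agonist doses given another 10 min later at 20 s intervals. Arterial pressure recorded, C20 (dose giving +20 mmHg) determined. Ratio calculated as C20(prazosin)/C20(control); 3–6 determinations.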

[11] = target: T4, Adrenergic receptor alpha (Rattus norvegicus); test: Alpha adrenergic activity was evaluated as concentration (iv) which increases the arterial pressure by 20 mmHg in the pithed rat; assay type: functional, organism-based; conditions: Artery

SMILES	Ki [1]	Ki [2]	Emax [3]	Ki [4]	EC50 [5]	Max [6]	Ratio [7]	EC50 [8]	Emax [9]	Ratio [10]	C20 [11]
COc1cccc2c1CCC1(CNC=N1)C2 (configuration not stated)	159 nM	12 nM									
COc1cccc2c1CC1(CC2)CNC=N1 (configuration not stated)	99 nM	51 nM									
Clc1cc(Cl)c2c(c1)CC1(CC2)CN=CN1 (configuration not stated)	95 nM	3 nM	45	0.7 µM	2000 nM	91 mmHg	3.1	21000 nM	10	9.5	19 µg/kg
COc1cc(C)cc2c1CCC1(CN=CN1)C2 (configuration not stated)			81	0.6 µM	3900 nM	136 mmHg	1	800 nM	60	1.6	10 µg/kg
Fc1cccc2c1CC1(CC2)CN=CN1 (configuration not stated)	152 nM	12 nM	99	2.5 µM	2300 nM	131 mmHg	1	57000 nM	75	0.6	4.6 µg/kg
COc1ccc2c(c1)CCC1(CNC=N1)C2 (configuration not stated)	1200 nM	87 nM									
FC(F)(F)c1ccc(Cl)c(NC2=NCCN2)c1	179 nM	1560 nM	81	65.8 µM	5100 nM	73 mmHg	2.2	4700 nM	22	33	10 µg/kg
COc1ccc(SC)c2c1CC1(CC2)CN=CN1 (configuration not stated)			98	0.6 µM	180 nM	136 mmHg	45	290 nM	96	75	0.003 µg/kg
COc1cccc2c1CC1(CC2)CN=CN1 (configuration not stated)			100	16 µM	500 nM	139 mmHg	4.6	7200 nM	97	2	0.64 µg/kg
COc1ccc2c(c1)CC1(CC2)CNC=N1 (configuration not stated)	193 nM	18 nM									
NC1=NC2(CCc3cccc(Cl)c3C2)CO1 (configuration not stated)	20 nM	1.6 nM	117	0.8 µM	14 nM	140 mmHg	3	360 nM	68	2	0.2 µg/kg
COc1ccc(OC)c2c1CCC1(CN=CN1)C2 (configuration not stated)			106	2 µM	300 nM	128 mmHg	2	120 nM	77	21	0.05 µg/kg
COc1cccc2c1CCC1(CN=CN1)C2 (configuration not stated)			101	3.4 µM	800 nM	139 mmHg	4.7	2000 nM	93	5.4	0.85 µg/kg
